Data from ChEMBL document CHEMBL1806372, “Cytotoxic ring A-modified steroid analogues derived from Grundmann's ketone” (Eur J Med Chem, 2011).

Columns and labels:
Type in all cases: functional
[1] = test system: CAKI-1; experiment: Growth inhibition of human Caki1 cells after 48 hrs by sulforhodamine B assay; conditions: CAKI-1, 48 h
How it was run: (§1)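 From log concentration versus % growth curves, GI50 (50% decrease in net growth), TGI (total growth inhibition) and LC50 (net 50% loss of initial cells) are derived for each line.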

[2] = test system: SK-MEL-2; experiment: Growth inhibition of human SK-MEL-2 cells after 48 hrs by sulforhodamine B assay; conditions: SK-MEL-2, 48 h
How it was run: (§2)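 GI50, TGI and LC50 were derived from log concentration versus % growth inhibition curves for each cell line. GI50 is the concentration giving a 50% decrease in net cell growth. Insensitive lines are reported as greater than the highest concentration.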

[3] = test system: 786-0; experiment: Growth inhibition of human 786-0 cells after 48 hrs by sulforhodamine B assay; conditions: 786-0, 48 h; how it was run: as §1
[4] = test system: MCF7; experiment: Growth inhibition of human MCF7 cells after 48 hrs by sulforhodamine B assay; conditions: MCF7, 48 h; how it was run: as §2
[5] = test system: M14; experiment: Growth inhibition of human M14 cells after 48 hrs by sulforhodamine B assay; conditions: M14, 48 h; how it was run: as §1
[6] = test system: HCT-15; experiment: Growth inhibition of human HCT15 cells after 48 hrs by sulforhodamine B assay; conditions: HCT-15, 48 h; how it was run: as §1
[7] = test system: SK-OV-3; experiment: Growth inhibition of human SKOV3 cells after 48 hrs by sulforhodamine B assay; conditions: SK-OV-3, 48 h
How it was run: (§3)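 NCI 60-cell panel five-dose assay. GI50, TGI and LC50 are derived from log concentration versus % growth inhibition curves. Cell lines insensitive at the top concentration are given a ">" prefix.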

[8] = test system: Malme-3M; experiment: Growth inhibition of human MALME-3M cells after 48 hrs by sulforhodamine B assay; how it was run: as §2
[9] = test system: OVCAR-4; experiment: Cytotoxicity against human OVCAR4 cells after 48 hrs by sulforhodamine B assay; conditions: OVCAR-4, 48 h, read-out: LC50 (the source's name)
How it was run: (§4)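 NCI 60 human tumour cell line panel run to the NCI protocol. GI50, TGI and LC50 come from log concentration vs % growth inhibition curves for each cell line. Lines insensitive at the top concentration are reported with ">".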

[10] = test system: A549; experiment: Cytotoxicity against human A549 cells after 48 hrs by sulforhodamine B assay; conditions: A549, 48 h, read-out: LC50 (the source's name); how it was run: as §4
[11] = test system: SF-268; experiment: Growth inhibition of human SF268 cells after 48 hrs by sulforhodamine B assay; conditions: SF-268, 48 h; how it was run: as §2
[12] = test system: NCI-H226; experiment: Cytotoxicity against human NCI-H226 cells after 48 hrs by sulforhodamine B assay; conditions: NCI-H226, 48 h, read-out: LC50 (the source's name); how it was run: as §4
[13] = test system: EKVX; experiment: Cytotoxicity against human EKVX cells after 48 hrs by sulforhodamine B assay; conditions: read-out: LC50 (the source's name); how it was run: as §4
[14] = test system: NCI-H226; experiment: Growth inhibition of human NCI-H226 cells after 48 hrs by sulforhodamine B assay; conditions: NCI-H226, 48 h; how it was run: as §2
[15] = test system: NCI-H522; experiment: Cytotoxicity against human NCI-H522 cells after 48 hrs by sulforhodamine B assay; conditions: NCI-H522, 48 h, read-out: LC50 (the source's name); how it was run: as §4
[16] = test system: ACHN; experiment: Growth inhibition of human ACHN cells after 48 hrs by sulforhodamine B assay; how it was run: as §1
[17] = test system: COLO 205; experiment: Cytotoxicity against human COLO205 cells after 48 hrs by sulforhodamine B assay; conditions: COLO 205, 48 h, read-out: LC50 (the source's name); how it was run: as §4
[18] = test system: NCI/ADR-RES; experiment: Cytotoxicity against human NCI/ADR-RES cells after 48 hrs by sulforhodamine B assay; conditions: read-out: LC50 (the source's name); how it was run: as §4
[19] = test system: SN12C; experiment: Growth inhibition of human SN12C cells after 48 hrs by sulforhodamine B assay; how it was run: as §3
[20] = test system: HCT-15; experiment: Cytotoxicity against human HCT15 cells after 48 hrs by sulforhodamine B assay; conditions: HCT-15, 48 h, read-out: LC50 (the source's name); how it was run: as §4
[21] = test system: SF-539; experiment: Growth inhibition of human SF539 cells after 48 hrs by sulforhodamine B assay; conditions: SF-539, 48 h; how it was run: as §2
[22] = test system: SR; experiment: Cytotoxicity against human SR cells after 48 hrs by sulforhodamine B assay; conditions: read-out: LC50 (the source's name)
[23] = test system: UACC-257; experiment: Cytotoxicity against human UACC257 cells after 48 hrs by sulforhodamine B assay; conditions: UACC-257, 48 h, read-out: LC50 (the source's name)
[24] = test system: RPMI-8226; experiment: Cytotoxicity against human RPMI8226 cells after 48 hrs by sulforhodamine B assay; conditions: RPMI-8226, 48 h, read-out: LC50 (the source's name); how it was run: as §4
[25] = Growth inhibition of human Hs 578T cells after 48 hrs by sulforhodamine B assay; how it was run: as §1
[26] = test system: Malme-3M; experiment: Cytotoxicity against human MALME-3M cells after 48 hrs by sulforhodamine B assay; conditions: read-out: LC50 (the source's name); how it was run: as §4
[27] = test system: UO-31; experiment: Cytotoxicity against human UO31 cells after 48 hrs by sulforhodamine B assay; conditions: UO-31, 48 h, read-out: LC50 (the source's name)
[28] = test system: RPMI-8226; experiment: Growth inhibition of human RPMI8226 cells after 48 hrs by sulforhodamine B assay; conditions: RPMI-8226, 48 h; how it was run: as §2
[29] = test system: MDA-MB-435; experiment: Growth inhibition of human MDA-MB-435 cells after 48 hrs by sulforhodamine B assay; conditions: MDA-MB-435, 48 h; how it was run: as §2
[30] = test system: NCI-H460; experiment: Growth inhibition of human NCI-H460 cells after 48 hrs by sulforhodamine B assay; conditions: NCI-H460, 48 h; how it was run: as §2
[31] = test system: OVCAR-5; experiment: Cytotoxicity against human OVCAR5 cells after 48 hrs by sulforhodamine B assay; conditions: OVCAR-5, 48 h, read-out: LC50 (the source's name); how it was run: as §4
[32] = test system: SNB-19; experiment: Cytotoxicity against human SNB19 cells after 48 hrs by sulforhodamine B assay; conditions: SNB-19, 48 h, read-out: LC50 (the source's name); how it was run: as §4
[33] = test system: HCC 2998; experiment: Growth inhibition of human HCC2998 cells after 48 hrs by sulforhodamine B assay; conditions: HCC 2998, 48 h; how it was run: as §1
[34] = test system: HCC 2998; experiment: Cytotoxicity against human HCC2998 cells after 48 hrs by sulforhodamine B assay; conditions: HCC 2998, 48 h, read-out: LC50 (the source's name); how it was run: as §4
[35] = test system: NCI/ADR-RES; experiment: Growth inhibition of human NCI/ADR-RES cells after 48 hrs by sulforhodamine B assay; how it was run: as §2
[36] = test system: UACC-257; experiment: Growth inhibition of human UACC257 cells after 48 hrs by sulforhodamine B assay; conditions: UACC-257, 48 h; how it was run: as §3
[37] = test system: SK-MEL-5; experiment: Growth inhibition of human SK-MEL-5 cells after 48 hrs by sulforhodamine B assay; conditions: SK-MEL-5, 48 h; how it was run: as §2

CC(C)CCC[C@@H](C)[C@H]1CC[C@H]2C3=CCn4c(=O)ccc(=O)n4[C@@H]3CC[C@]12C
GI50 [1]: 179 nM
TGI [1]: 577 nM
GI50 [2]: 286 nM
TGI [2]: 774 nM
GI50 [3]: 713 nM
TGI [3]: 1950 nM
GI50 [4]: 285 nM
TGI [4]: 1240 nM
GI50 [5]: 285 nM
TGI [5]: 1010 nM
GI50 [6]: 418 nM
TGI [6]: 2220 nM
GI50 [7]: 1630 nM
TGI [7]: 2990 nM
GI50 [8]: 1440 nM
TGI [8]: 3030 nM
CC50 [9]: 5630 nM
CC50 [10]: 4040 nM
GI50 [11]: 1460 nM
TGI [11]: 2880 nM
CC50 [12]: 8330 nM
CC50 [13]: 7330 nM
GI50 [14]: 1270 nM
TGI [14]: 3260 nM
CC50 [15]: 1540 nM
GI50 [16]: 1040 nM
TGI [16]: 2320 nM
CC50 [17]: 2360 nM
CC50 [18]: 2280 nM
GI50 [19]: 388 nM
TGI [19]: 1690 nM
CC50 [20]: > 100000 nM
GI50 [21]: 1470 nM
TGI [21]: 2890 nM
CC50 [22]: > 100000 nM
CC50 [23]: 4320 nM
CC50 [24]: > 100000 nM
GI50 [25]: 1800 nM
TGI [25]: 4790 nM
CC50 [26]: 6380 nM
CC50 [27]: 4190 nM
GI50 [28]: 181 nM
TGI [28]: 601 nM
GI50 [29]: 354 nM
TGI [29]: 1780 nM
GI50 [30]: 739 nM
TGI [30]: 2250 nM
CC50 [31]: 7840 nM
CC50 [32]: 6010 nM
GI50 [33]: 431 nM
TGI [33]: 1640 nM
CC50 [34]: 4990 nM
GI50 [35]: 417 nM
TGI [35]: 1900 nM
GI50 [36]: 433 nM
TGI [36]: 1550 nM
GI50 [37]: 563 nM
TGI [37]: 1830 nM
